# Measurements gathered from unrelated publications.
# Each line is one published result; the experiments were not run side by side.
# Target: Dual specificity protein kinase CLK2 (CLK2, Homo sapiens, UniProt P49760)
Compound,assay,setting,quantity,value
COc1cccc(CNC(=O)c2nc3scc(COCc4ccc(C(=O)O)cc4)c3c(=O)[nH]2)c1,"cell-free assay, competition with immobilised ligand",1 µM,remaining binding,92.4%
CS(=O)(=O)CCNCc1ccc(-c2ccc3ncnc(Nc4ccc(OCc5cccc(F)c5)c(Cl)c4)c3c2)o1,cell-free assay,0.5 µM,remaining signal,95.1%
O=S(=O)(NC1CCC(c2cc(F)ccc2F)(S(=O)(=O)c2ccc(Cl)cc2)CC1)C(F)(F)F (centres unmarked),"cell-free assay, competition with immobilised ligand",1 µM,remaining binding,100%
Cn1c(=O)n(-c2ccc(C(C)(C)C#N)cc2)c2c3cc(-c4cnc5ccccc5c4)ccc3ncc21,"enzyme activity, inhibitor",10 µM,remaining activity,53%
Cc1cc(NC(=O)c2cccc3cc(-c4cccc5[nH]nc(N)c45)ccc23)ccc1F,"enzyme activity, inhibitor",0.1 µM,activity vs control,95%
CCCOc1ccc([C@@H]2[C@@H](C(=O)O)[C@H](c3ccc4c(c3)OCO4)CN2CC(=O)Nc2c(CC)cccc2CC)cc1,"cell-free assay, competition with immobilised ligand",1 µM,remaining binding,100%
COc1cc(/C=C/C(=O)CC(=O)/C=C/c2ccc(O)c(OC)c2)ccc1O,"enzyme activity, inhibitor",1 µM,activity vs control,48%
c1ccc(CNc2nc(N3CCOc4ccccc43)nc3c2CCCC3)cc1,"target engagement in cells, inhibitor, chemoproteomics",20 mM,inhibition,-5.9%
CN([C@@H]1CCc2c(CC(=O)O)c3cc(S(C)(=O)=O)ccc3n2C1)S(=O)(=O)c1ccc(F)cc1,"cell-free assay, competition with immobilised ligand",1 µM,remaining binding,100%
Nc1ncnc2occ(-c3ccc(NC(=O)Nc4cc(C(F)(F)F)ccc4F)cc3)c12,"cell-free assay, inhibitor",20 µM,remaining signal,23%
COc1cc(Nc2cnc(C#N)c(O[C@H](C)CN(C)C)n2)ncc1-c1cnn(C)c1,"enzyme activity, inhibitor, radiometric",10 µM,remaining activity,50%
COc1cc2ncnc(Nc3ccc(Oc4ccccc4)c(C)c3C)c2cc1OC,"enzyme activity, inhibitor",1 µM,inhibition,3%
COc1ccc2c(O[C@@H]3C[C@H]4C(=O)N[C@]5(C(=O)O)CC5/C=C\CCCCC[C@H](NC(=O)OC5CCCC5)C(=O)N4C3)cc(-c3csc(NC(=O)C(C)C)n3)nc2c1C (some centres unmarked),"cell-free assay, competition with immobilised ligand",1 µM,remaining binding,100%
CCN(CC)c1ccc(C2=NNC(=O)CC2C)cc1[N+](=O)[O-] (centres unmarked),"enzyme activity, inhibitor",10 µM,remaining activity,96%
CC(C)(C)c1nc(-c2cccc(NS(=O)(=O)c3c(F)cccc3F)c2F)c(-c2ccnc(N)n2)s1,"enzyme activity, inhibitor, radiometric",1 µM,remaining activity,98%
Cn1c2c(c3ccc(Cl)c(Cl)c31)C(C#N)C1(CCN(C(=O)OC(C)(C)C)CC1)NC2=O (racemic),"thermal stability, DSF",10 µM,ΔTm,-0.3 °C
Cc1ccc(NC(=O)c2ccc(CN3CCN(C)CC3)cc2)cc1Nc1nc(-c2cccnc2)cs1,cell-free assay,0.5 µM,remaining signal,86%
O=C(Nc1cnn(-c2csc(C(=O)NC3COC3)c2)c1)Nc1c(F)cccc1Cl,"enzyme activity, inhibitor",5 µM,remaining activity,109%
Cn1c2c(c3ccc(Cl)c(Cl)c31)C(C#N)C1(CCCCC1)NC2=O (racemic),"thermal stability, DSF",10 µM,ΔTm,2.1 °C
O=C(NCc1ncc(C(F)(F)F)cc1Cl)c1ccc2c(c1)C1(CCS(=O)(=O)CC1)[C@@H](C1CC1)N2S(=O)(=O)c1ccc(F)cc1,"cell-free assay, competition with immobilised ligand",1 µM,remaining binding,82%
Cn1c2c(Cl)c(Cl)ccc2c2cc(N)[nH]c(=O)c21,"thermal stability, DSF",10 µM,ΔTm,1.3 °C
Cn1cnc(Br)c1C1=CN(c2ncnc3[nH]cnc23)CCS1,"enzyme activity, inhibitor, radiometric",2 µM,inhibition,97.2%
COc1cc2ncnc(Nc3ccc(F)c(Cl)c3)c2cc1OCCCN1CCOCC1,cell-free assay,0.5 µM,remaining signal,94.8%
CS(=O)(=O)Nc1cccc(-c2csc(NC(=O)CSc3nc4nccnc4c(=O)n3CCc3ccccc3)n2)c1,"enzyme activity, inhibitor",10 µM,inhibition,11%
CN1CCC2(CC1)NC(=O)c1c(c3ccc(Cl)c(Cl)c3n1C)C2C#N (racemic),"thermal stability, DSF",10 µM,ΔTm,1.9 °C
O=C1Nc2ccc(Cl)cc2C1=Cc1cc(Cl)c(O)c(Cl)c1,cell-free assay,0.5 µM,remaining signal,95.5%
CC/C(=N\NC(=O)NCc1cccc(O)c1)c1ccc(O)c(C)c1O,"enzyme activity, inhibitor",0.1 µM,inhibition,1.6%
FC(F)(F)Oc1cccc(-c2cnc3ccc(-c4ccncc4)nn23)c1,"enzyme activity, inhibitor, radiometric",5 µM,activity vs control,0.623%
Nc1nc(Nc2ccc(S(N)(=O)=O)cc2)sc1C(=O)c1ccccc1[N+](=O)[O-],"enzyme activity, inhibitor",0.1 µM,inhibition,60 to 66%
Cn1c2c(c3ccc(Cl)c(Cl)c31)C(C#N)C(C)(C)NC2=O (centres unmarked),"thermal stability, DSF",10 µM,ΔTm,3.2 °C
CCCOc1ccc(OC)c(F)c1C(=O)c1ccc(C(=O)N[C@@H]2CNC[C@H]2NC(=O)c2ccc3[nH]ncc3c2)cc1,"enzyme activity, inhibitor",10 µM,remaining activity,36%
CS(=O)(=O)N1CCCC(NC(=O)[C@H](CCC2CCCCC2)NC(=O)c2ccc(CNC(=O)c3cnc4ccccn34)cc2)C1 (some centres unmarked),"cell-free assay, competition with immobilised ligand",0.1 µM,remaining binding,98%
Cn1cncc1C1=CN(c2ncnc3[nH]cnc23)CCS1,"enzyme activity, inhibitor, radiometric",2 µM,inhibition,97.8%
CS(=O)(=O)NCC[C@H](NC(=O)c1cncc2c1cnn2-c1ccc(F)cc1)c1ccnc(S(C)(=O)=O)c1,"cell-free assay, competition with immobilised ligand",1 µM,remaining binding,100%
CN(C)C1CCN(CC#Cc2nn(C3CCCC3)c3nc(NCc4ccccc4)ncc23)C1 (centres unmarked),"enzyme activity, inhibitor, FRET",0.1 µM,inhibition,8%
